Measurements as given in ChEMBL document CHEMBL3992493, “New approach of delivering cytotoxic drugs towards CAIX expressing cells: A concept of dual-target drugs” (Eur J Med Chem, 2017).
Activity calls are given as the source filed them. The rule behind the calls is not given here.

Experiments:
MDCK [1] = experiment: Cytotoxicity against MDCK cells expressing carbonic anhydrase 9 assessed as reduction in cell viability at 500 nM pretreated for 1 hr followed by 2 Gy irradiation under normoxic condition by Alamar blue assay; format: functional, cell-based; conditions: Canis lupus familiaris
How it was run: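 MDCK CAIX+ cells (human CAIX transfected) under normoxia (21% O2, 5% CO2). ATR inhibitors in 0.5% DMSO added 1 h before X-irradiation with 2 Gy. Exposure 72 h total, medium replaced, then 72 h further growth. Viability by 2 h alamarBlue conversion in normoxia.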

Carbonic anhydrase 12 = Carbonic anhydrase 12 (Homo sapiens, UniProt O43570); experiment: Binding affinity to recombinant human carbonic anhydrase 12 after 15 mins by stopped-flow CO2 hydration assay
Sequence of Carbonic anhydrase 12 (O43570 whole entry): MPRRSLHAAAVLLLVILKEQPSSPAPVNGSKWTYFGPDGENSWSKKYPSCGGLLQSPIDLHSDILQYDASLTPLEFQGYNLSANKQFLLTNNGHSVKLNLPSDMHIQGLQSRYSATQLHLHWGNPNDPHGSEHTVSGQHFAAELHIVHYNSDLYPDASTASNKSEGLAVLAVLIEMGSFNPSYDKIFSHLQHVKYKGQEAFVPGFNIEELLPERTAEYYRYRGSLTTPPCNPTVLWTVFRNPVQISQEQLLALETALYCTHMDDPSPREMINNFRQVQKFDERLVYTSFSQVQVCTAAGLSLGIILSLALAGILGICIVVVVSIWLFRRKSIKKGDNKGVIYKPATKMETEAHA

MDCK [2] = experiment: Cytotoxicity against MDCK cells expressing carbonic anhydrase 9 assessed as reduction in cell viability at 500 nM after 72 hrs under anoxic condition by Alamar blue assay; format: functional, cell-based; conditions: Canis lupus familiaris
How it was run: (§1)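 MDCK CAIX+ or CAIX− cells, 24 h anoxic preincubation (≤0.02% O2, 5% CO2) in pre-equilibrated DMEM. ATR inhibitors (0.5% DMSO) applied for 72 h without irradiation, then washed off, and 72 h normoxic regrowth. Readout by 2 h alamarBlue conversion under normoxia.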

MDCK [3] = experiment: Cytotoxicity against carbonic anhydrase 9 knockdown MDCK cells assessed as reduction in cell viability at 500 nM pretreated for 1 hr followed by 4 Gy irradiation under anoxic condition by Alamar blue assay; format: cell-based, Canis lupus familiaris; conditions: dog, 0.5 µM
How it was run: (§2)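 MDCK cells with or without CAIX, pre-exposed 24 h to anoxia (≤0.02% O2, 5% CO2, balance N2) in pre-equilibrated DMEM. ATR inhibitors in 0.5% DMSO added 1 h before 4 Gy X-irradiation. Exposure 72 h total, medium replaced, then 72 h normoxic regrowth. Viability by 2 h alamarBlue in normoxia.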

Carbonic anhydrase 9 = Carbonic anhydrase 9 (Homo sapiens, UniProt Q16790); experiment: Binding affinity to recombinant human carbonic anhydrase 9 after 15 mins by stopped-flow CO2 hydration assay
MDCK [4] = experiment: Cytotoxicity against MDCK cells expressing carbonic anhydrase 9 assessed as reduction in cell viability at 500 nM pretreated for 1 hr followed by 4 Gy irradiation under anoxic condition by Alamar blue assay; format: functional, cell-based; conditions: Canis lupus familiaris; how it was run: as §2
Carbonic anhydrase 2 = Carbonic anhydrase 2 (Homo sapiens, UniProt P00918); experiment: Binding affinity to recombinant human carbonic anhydrase 2 after 15 mins by stopped-flow CO2 hydration assay
MDCK [5] = experiment: Cytotoxicity against carbonic anhydrase 9 knockdown MDCK cells assessed as reduction in cell viability at 500 nM pretreated for 72 hrs followed by 72 hrs incubation under normoxic condition by Alamar blue assay; format: cell-based, Canis lupus familiaris; conditions: dog, 0.5 µM
How it was run: (§3)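 MDCK cells transfected with human CAIX or scrambled vector, normoxia (21% O2, 5% CO2). ATR inhibitors in 0.5% DMSO for 72 h, medium replaced, cells grown a further 72 h. Viability from 2 h alamarBlue conversion in normoxia.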

MDCK [6] = experiment: Cytotoxicity against carbonic anhydrase 9 knockdown MDCK cells assessed as reduction in cell viability at 500 nM after 72 hrs under anoxic condition by Alamar blue assay; format: cell-based, Canis lupus familiaris; conditions: dog, 0.5 µM; how it was run: as §1
Carbonic anhydrase 1 = Carbonic anhydrase 1 (Homo sapiens, UniProt P00915); experiment: Binding affinity to recombinant human carbonic anhydrase 1 after 15 mins by stopped-flow CO2 hydration assay
Sequence of Carbonic anhydrase 1 (P00915 whole entry): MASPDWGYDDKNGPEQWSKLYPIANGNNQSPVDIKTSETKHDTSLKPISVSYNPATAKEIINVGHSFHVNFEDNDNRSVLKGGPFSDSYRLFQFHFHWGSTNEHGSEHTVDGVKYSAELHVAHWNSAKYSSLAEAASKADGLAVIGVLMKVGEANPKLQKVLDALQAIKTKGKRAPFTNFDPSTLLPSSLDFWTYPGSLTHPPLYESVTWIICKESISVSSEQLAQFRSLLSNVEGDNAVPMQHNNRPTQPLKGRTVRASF

MDCK [7] = experiment: Cytotoxicity against MDCK cells expressing carbonic anhydrase 9 assessed as reduction in cell viability at 500 nM pretreated for 72 hrs followed by 72 hrs incubation under normoxic condition by Alamar blue assay; format: functional, cell-based; conditions: Canis lupus familiaris; how it was run: as §3
MDCK [8] = experiment: Cytotoxicity against MDCK cells expressing carbonic anhydrase 9 assessed as reduction in cell viability at 50 nM after 72 hrs under anoxic condition by Alamar blue assay; format: functional, cell-based; conditions: Canis lupus familiaris
How it was run: (§4)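 ATR inhibitor without irradiation: MDCK CAIX+ or scrambled-control CAIX− cells were preconditioned 24 h at ≤0.02% O2 (anoxia) or 21% O2. Compound was added in 0.5% DMSO for 72 h, then washed off. Cells regrew 72 h under normoxia, followed by 2 h alamarBlue conversion. Viability is relative to control.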

MDCK [9] = experiment: Cytotoxicity against carbonic anhydrase 9 knockdown MDCK cells assessed as reduction in cell viability at 50 nM pretreated for 72 hrs followed by 72 hrs incubation under normoxic condition by Alamar blue assay; format: cell-based, Canis lupus familiaris; conditions: dog, 0.05 µM; how it was run: as §4
MDCK [10] = experiment: Cytotoxicity against MDCK cells expressing carbonic anhydrase 9 assessed as reduction in cell viability at 50 nM pretreated for 72 hrs followed by 72 hrs incubation under normoxic condition by Alamar blue assay; format: functional, cell-based; conditions: Canis lupus familiaris; how it was run: as §4
MDCK [11] = experiment: Cytotoxicity against MDCK cells expressing carbonic anhydrase 9 assessed as reduction in cell viability at 50 nM pretreated for 1 hr followed by 4 Gy irradiation under anoxic condition by Alamar blue assay; format: functional, cell-based; conditions: Canis lupus familiaris
How it was run: (§5)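 ATR inhibitor plus radiation: MDCK CAIX+/CAIX− cells were preconditioned 24 h under normoxia (21% O2) or anoxia (≤0.02% O2). Compound in 0.5% DMSO was added 1 h before X-irradiation, 2 Gy normoxic or 4 Gy anoxic. Total compound exposure was 72 h, then washout and 72 h normoxic regrowth. Readout was 2 h alamarBlue conversion, as relative viability.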

MDCK [12] = experiment: Cytotoxicity against carbonic anhydrase 9 knockdown MDCK cells assessed as reduction in cell viability at 50 nM after 72 hrs under anoxic condition by Alamar blue assay; format: cell-based, Canis lupus familiaris; conditions: dog, 0.05 µM; how it was run: as §4
MDCK [13] = experiment: Cytotoxicity against MDCK cells expressing carbonic anhydrase 9 assessed as reduction in cell viability at 50 nM pretreated for 1 hr followed by 2 Gy irradiation under normoxic condition by Alamar blue assay; format: functional, cell-based; conditions: Canis lupus familiaris; how it was run: as §5
MDCK [14] = experiment: Cytotoxicity against carbonic anhydrase 9 knockdown MDCK cells assessed as reduction in cell viability at 50 nM pretreated for 1 hr followed by 4 Gy irradiation under anoxic condition by Alamar blue assay; format: cell-based, Canis lupus familiaris; conditions: dog, 0.05 µM; how it was run: as §5
MDCK [15] = experiment: Cytotoxicity against carbonic anhydrase 9 knockdown MDCK cells assessed as reduction in cell viability at 50 nM pretreated for 1 hr followed by 2 Gy irradiation under normoxic condition by Alamar blue assay; format: cell-based, Canis lupus familiaris; conditions: dog, 0.05 µM; how it was run: as §5
MDCK [16] = experiment: Cytotoxicity against carbonic anhydrase 9 knockdown MDCK cells assessed as reduction in cell viability at 500 nM pretreated for 1 hr followed by 2 Gy irradiation under normoxic condition by Alamar blue assay; format: cell-based, Canis lupus familiaris; conditions: dog, 0.5 µM; how it was run: as §5
HCT-116 = experiment: Effect on mitochondrial respiration in human HCT116 cells expressing carbonic anhydrase 9 assessed as reduction in oxygen consumption rate at 0.5 mM […]; format: functional, cell-based

| Structure (SMILES) | Activity (MDCK [1]) | Ki (Carbonic anhydrase 12) [µM] | Activity (MDCK [2]) | Activity (MDCK [3]) | Ki (Carbonic anhydrase 9) [µM] | Activity (MDCK [4]) | Ki (Carbonic anhydrase 2) [µM] | Activity (MDCK [5]) | Activity (MDCK [6]) | Ki (Carbonic anhydrase 1) [µM] | Activity (MDCK [7]) | also measured |
| --- | --- | --- | --- | --- | --- | --- | --- | --- | --- | --- | --- | --- |
| CS(=O)(=O)c1ccc(-c2cnc(N)c(C(=O)Nc3ccccc3)n2)cc1 | Active | > 50 | Active | Non-Toxic | > 50 | Active | > 50 | Toxic | Toxic | > 50 | Active | – |
| CNCc1ccc(-c2cc(-c3nc(-c4ccc(S(=O)(=O)C(C)C)cc4)cnc3N)on2)cc1 [BERZOSERTIB] | – | > 50 | – | – | > 50 | – | > 50 | – | – | > 50 | – | Activity (MDCK [8]): Active; Activity (MDCK [9]): Toxic; Activity (MDCK [10]): Active; Activity (MDCK [11]): Active; Activity (MDCK [12]): Toxic; Activity (MDCK [13]): Active; Activity (MDCK [14]): Non-Toxic; Activity (MDCK [15]): Non-Toxic |
| CS(=O)(=O)c1ccc(-c2cnc(NS(N)(=O)=O)c(C(=O)Nc3ccccc3)n2)cc1 | Active | > 50 | Active | Non-Toxic | > 50 | Active | > 50 | Toxic | Toxic | > 50 | Active | Activity (MDCK [16]): Non-Toxic |
| N=C(N)NC(=N)NCCc1ccccc1 | – | – | – | – | – | – | – | – | – | – | – | Activity (HCT-116): Active |
